Source: PubChem BioAssay
CHT PAM: CHT positive allosteric modulators, primary screen, cell-based, membrane potential dye, choline EC20 | CHT-expressing cells; stronger effect = higher value; LV-AA mutant CHT in HEK293 cells | High affinity choline transporter 1 (Homo sapiens), Q9GZV3 | AID 488977, 2010 | 310,000 compounds, 0.49% hits | B-score at 10 µM;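 active means initial fluorescence not abnormally high and integrated response B-score, plate-corrected, over 3 SD above library mean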
NR2F2 inh: NR2F2 transcriptional activity inhibitors, primary screen, cell-based, luciferase reporter, HEK293T, luminescence | inhibition, % at 8.6 µM | 370,000 compounds, 0.7% hits | COUP transcription factor 2 (Homo sapiens), P24468 | HEK293T NGFI-A luciferase reporter;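 active means inhibition above a per-plate cutoff, mean inhibition of test wells between control levels plus 3 SD, cut at about 38% in these data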;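 further: cells cotransfected with COUP-TFII expression vector driving the NGFI-A reporter; 0% = median of COUP-TF2 test wells and 100% = reporter-only cells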
NR2E3 ag-1: NR2E3 agonists in two-hybrid cells, primary screen, cell-based, luminescence, CHO-S, Gal4-NCOR/VP16-NR2E3; luciferase; 360,000 compounds, 0.35% hits; AID 602229, 2012; inhibition of corepressor binding, % at 3.98 µM; Photoreceptor-specific nuclear receptor (Homo sapiens), Q9Y5X4;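 active means inhibition above the mean of all tested compounds plus 3 SD, cut at about 70% in these data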;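 further: 0% = DMSO with NR2E3 transfected cells and 100% = cells lacking NR2E3 construct; higher means lower luciferase signal from less NR2E3 corepressor binding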
Target sequence (Q9Y5X4 whole entry, looked up, the tested form may be a part): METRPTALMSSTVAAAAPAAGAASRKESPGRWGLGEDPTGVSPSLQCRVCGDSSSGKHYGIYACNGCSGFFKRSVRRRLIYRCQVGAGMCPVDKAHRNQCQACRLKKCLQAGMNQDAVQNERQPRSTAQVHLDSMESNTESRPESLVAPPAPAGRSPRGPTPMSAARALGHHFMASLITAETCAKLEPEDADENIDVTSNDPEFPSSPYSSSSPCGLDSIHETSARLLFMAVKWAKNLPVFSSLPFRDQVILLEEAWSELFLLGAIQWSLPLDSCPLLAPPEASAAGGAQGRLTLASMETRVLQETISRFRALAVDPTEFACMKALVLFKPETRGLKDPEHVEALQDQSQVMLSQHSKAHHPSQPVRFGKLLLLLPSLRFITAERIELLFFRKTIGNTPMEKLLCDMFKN
GalR3 antag: GalR3 antagonists in HEK293 cells, primary screen, cell-based, fluorescence readout | Galanin receptor type 3 (Homo sapiens), O60755 | HEK293 GalR3-CNG cAMP membrane potential fluorescence; galR3 body fused to GalR1 C-terminus | inhibition, % at 3 µM | 360,000 compounds, 0.44% hits | AID 651719, 2012;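 active means inhibition above the screen-wide average plus 3 SD, cut at about 13% in these data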;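 further: forskolin and galanin both at EC90 stimulate the cells; cAMP rise reported by CNG channel membrane potential dye signal; 0% = forskolin plus galanin with DMSO and 100% = forskolin alone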
NR2E3 ag-2: inhibitors of NR2E3-RetCOR corepressor binding, primary screen, NR2E3 agonist project, biochemical, TR-FRET, GST-NR2E3, biotin-RetCOR | Photoreceptor-specific nuclear receptor (Homo sapiens), Q9Y5X4 | 1536-well | inhibition of corepressor binding, % at 4.78 µM | 320,000 compounds, 0.12% hits | AID 2300, 2010;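 active means percent inhibition above the cutoff of mean plus 3 SD of all tested compounds, set per screening campaign, cut at about 20% in these data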;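 further: 0% = DMSO wells and 100% = biotin wells as full block of FRET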
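Assay system: NR2E3–RetCOR corepressor complex. Quantity: 1.35 nM GST-NR2E3. Buffer or medium: pH 7.5 Tris-based buffer. Reagent: biotinylated RetCOR corepressor at 7 nM final. Schedule: 5 h at 4 °C. Detection: TR-FRET, emission read at 617 and 671 nm. Replicates: one well per compound, singlicate testing.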
CHT inh: inhibitors of human choline transporter CHT. B-score at 10 µM. AID 488975, 2010. CHT-expressing cells, membrane potential dye, choline response; stronger effect = lower value. High affinity choline transporter 1 (Homo sapiens), Q9GZV3. 310,000 compounds, 0.86% hits;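 active means B-score over 3 SD under the library average, and starting fluorescence ratio not unusually high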;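 further: choline stimulus applied at its EC90 after an EC20 pre-addition; B-score computed on integrated fluorescence ratio after choline addition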
CHT act confirm: CHT activators, confirmation, cell-based, membrane potential dye, duplicate. AID 504833, 2011. 2,500 compounds, 91% hits. activation, % at 10 µM. CHT-expressing cells, membrane potential dye fluorescence (FDSS); % of choline EC20–EC90 response window; HEK293 expressing CHT LV-AA mutant; choline added at its EC20. shares compounds with CHT PAM;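 active means primary screen active, with duplicate mean activation above negative control mean plus 3 SD, cut at about 11% in these data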
HEK293 MP dye: membrane potential response in parental HEK293 cells, counter-screen for CHT activator project, cell-based, membrane potential dye. shares compounds with CHT PAM. membrane potential dye fluorescence (FDSS); measured after EC20 choline addition. ratio readout change at 10 µM, hits read low. 2,500 compounds, 62% hits. AID 623908, 2012;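 active means duplicate-averaged ratio beyond 3 SD from buffer wells, up or down, though filed actives are nearly all decreases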
Numbers without * were called inactive; i = inactive; x = not tested or not shown. Compounds with a hit are over-represented: about 2.3% of the library has one in this group of screens.

SMILES | CHT PAM | NR2F2 inh | NR2E3 ag-1 | GalR3 antag | NR2E3 ag-2 | CHT inh | CHT act confirm | HEK293 MP dye
Cc1nc(SCC(=O)NCC2CCCO2)c2c3c(sc2n1)CCCC3 (stereo not given) | i | -3 | 3 | -8 | 4 | i | x | x
O=[N+]([O-])c1cccc(-c2nnc(-c3ccccc3)o2)c1 | i | -38 | -88 | -7 | 3 | i | x | x
CNC(=O)Cn1c(C)cc(=O)c2cccc(OC)c21 | 13* | -23 | 9 | 1 | -4 | i | 64* | -89*
O=C(Nc1ccc(F)cc1F)C1CCN(c2nnc(-n3cccc3)s2)CC1 | x | -9 | x | x | x | x | x | x
Cc1cc(NC(=O)c2ccc3c(c2)C(=O)N(Cc2cccnc2)C3=O)no1 | i | 3 | 13 | -5 | 3 | i | 26* | -27*
Cc1ccn2c(NC3CCCC3)c(-c3ccncc3)nc2c1 | 7.2* | -13 | 0 | -1 | -4 | i | 47* | -63*
CCCCOc1ccccc1C1CC(=O)NC2=C1C(=O)CCC2 (stereo not given) | 11* | -22 | -61 | 4 | -1 | i | 73* | i
COc1ccccc1NS(=O)(=O)c1ccc(-c2cnc(C3CC3)o2)cc1 | i | -14 | 38 | -3 | -2 | i | 24* | i
O=[N+]([O-])c1ccc(Cl)c(C[n+]2cccc3ccccc32)c1 | i | -1 | -37 | -3 | 3 | i | 54* | -46*
Cc1cc(C)n(-c2nc3ccccc3nc2N2CCCCCC2)n1 | i | 13 | 4 | -3 | 2 | i | 17* | i
Cc1cc(NS(=O)(=O)c2ccc(NC(=O)Cc3ccc(Cl)c(Cl)c3)cc2)on1 | x | 11 | x | x | x | x | x | x
Cc1cccc2c(=O)cc(C)n(CC(N)=O)c12 | 11* | -5 | -37 | -3 | -1 | i | 68* | -78*
COc1ccc([C@H]2OC(=O)C[C@@H]2C(=O)N2CCN(c3ccccc3Cl)CC2)cc1OC | x | -2 | x | x | x | x | x | x
CCOc1ccc(CCNC(=O)c2ccc(Cl)c(S(=O)(=O)N3CCOCC3)c2)cc1OCC | i | 22 | 5 | -6 | -2 | i | x | x
CCOC(=O)CSc1nc(-c2ccccc2)cc(C(F)(F)F)n1 | i | -11 | -7 | 3 | 6 | i | x | x
O=C(OCC#CCSc1nnc(-c2cccc3ccccc23)o1)c1ccc(F)nc1 | x | -8 | x | x | x | x | x | x
Cc1cc(C)cc(C(=O)OCCN(C)C2CN(Cc3cn(Cc4ccc([N+](=O)[O-])cc4)nn3)S(=O)(=O)C2)c1 (stereo not given) | x | 3 | x | x | x | x | x | x
Cc1ccc(S(=O)(=O)c2nc(-c3ccco3)oc2SC(C)C)cc1 | i | 9 | -6 | -6 | -9 | i | 15* | i
CCc1nnc(NC(=O)c2nc(S(=O)(=O)Cc3ccccc3)ncc2Cl)s1 | i | -8 | 31 | -8 | 7 | i | x | x
O=C1C2CC=C(Cl)CC2C(=O)N1CCC[n+]1cccc2ccccc21 (stereo not given) | i | -17 | 18 | 0 | 5 | i | 50* | -25*
Cc1nc(N(C)Cc2ccccc2)c2c(C)c(C)sc2n1 | i | 7 | -11 | -12 | 5 | i | 26* | i
CC(OC(=O)c1ccc(S(=O)(=O)N2CCCCC2)cc1)C(=O)Nc1ccc(C(N)=O)cc1 (stereo not given) | x | 20 | -15 | -5 | 0 | x | x | x
COC(=O)C1CN(C(=O)C(C)Oc2ccc(C(C)C)cc2)c2ccccc2O1 (stereo not given) | i | 7 | -4 | -9 | 3 | i | 18* | i
CCC[C@H]1[C@@H](NC(=O)c2cccnc2)CC[C@@]23CCCN2C(=O)CCC[C@@H]13 | x | 0 | x | x | x | x | x | x
Cc1cccn2c(=O)c(C=O)c(N3CCN(C)CC3)nc12 | 7.1* | -3 | -19 | -7 | -3 | i | 71* | -66*
COc1ccc(C(=O)NCCOC(C)C)cc1OC1CCN(C(C)=O)CC1 | i | 21 | 0 | -7 | -1 | i | x | x
O=C(Nc1cccn(Cc2c(Cl)cccc2Cl)c1=O)C1CC1 | i | 12 | -2 | -4 | 2 | i | x | x
CCn1c(C)[n+](Cc2ccccc2)c2ccc(C(=O)OC)cc21 | 10* | 2 | 22 | -5 | 2 | i | 27* | -67*
O=Cc1cn(CC(=O)N2CCc3ccccc32)c2ccccc12 | i | -4 | 11 | -3 | 3 | i | x | x
